Experiments:
[1] = Inhibition of AKT-mediated GSK3-beta phosphorylation in human BT474 cells by mechanistic assay; format: cell-based; details: BT-474
How it was run: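 Cellular mechanistic assay in BT474 cells measuring inhibition of GSK3β phosphorylation, reported as IC50.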

[2] = biological target: RAC-alpha serine/threonine-protein kinase (Homo sapiens, UniProt P31749); experiment: Inhibition of AKT1
How it was run: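 AKT1 enzyme IC50 from the standard high-throughput AKT enzyme assay.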

[3] = system: HFF; experiment: Cytotoxicity against human HFF cells; format: cell-based
How it was run: (§1)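 Inhibition of cell proliferation, reported as IC50. AKT-sensitive lines were BT474 and LNCaP; HFF was the non-tumour-derived line.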

[4] = system: LNCaP; experiment: Cytotoxicity against human LNCAP cells; format: functional, cell-based; how it was run: as §1
[5] = system: Mus musculus; experiment: Inhibition of GSK3-beta phosphorylation in human BT474 xenografted ip dosed mouse after 4 hrs administered once relative to control; format: functional, organism-based
How it was run: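 BT474 tumour-bearing xenograft mice received a single ip injection at 6.25, 12.5 or 25 mg/kg. Vehicle was 5% dextrose, pH 4.0. Tumours were harvested 4 h post-dose and pGSK3β levels compared with the vehicle group.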

[6] = biological target: Epidermal growth factor receptor (Homo sapiens, UniProt P00533)
Chain of Epidermal growth factor receptor (P00533 whole entry): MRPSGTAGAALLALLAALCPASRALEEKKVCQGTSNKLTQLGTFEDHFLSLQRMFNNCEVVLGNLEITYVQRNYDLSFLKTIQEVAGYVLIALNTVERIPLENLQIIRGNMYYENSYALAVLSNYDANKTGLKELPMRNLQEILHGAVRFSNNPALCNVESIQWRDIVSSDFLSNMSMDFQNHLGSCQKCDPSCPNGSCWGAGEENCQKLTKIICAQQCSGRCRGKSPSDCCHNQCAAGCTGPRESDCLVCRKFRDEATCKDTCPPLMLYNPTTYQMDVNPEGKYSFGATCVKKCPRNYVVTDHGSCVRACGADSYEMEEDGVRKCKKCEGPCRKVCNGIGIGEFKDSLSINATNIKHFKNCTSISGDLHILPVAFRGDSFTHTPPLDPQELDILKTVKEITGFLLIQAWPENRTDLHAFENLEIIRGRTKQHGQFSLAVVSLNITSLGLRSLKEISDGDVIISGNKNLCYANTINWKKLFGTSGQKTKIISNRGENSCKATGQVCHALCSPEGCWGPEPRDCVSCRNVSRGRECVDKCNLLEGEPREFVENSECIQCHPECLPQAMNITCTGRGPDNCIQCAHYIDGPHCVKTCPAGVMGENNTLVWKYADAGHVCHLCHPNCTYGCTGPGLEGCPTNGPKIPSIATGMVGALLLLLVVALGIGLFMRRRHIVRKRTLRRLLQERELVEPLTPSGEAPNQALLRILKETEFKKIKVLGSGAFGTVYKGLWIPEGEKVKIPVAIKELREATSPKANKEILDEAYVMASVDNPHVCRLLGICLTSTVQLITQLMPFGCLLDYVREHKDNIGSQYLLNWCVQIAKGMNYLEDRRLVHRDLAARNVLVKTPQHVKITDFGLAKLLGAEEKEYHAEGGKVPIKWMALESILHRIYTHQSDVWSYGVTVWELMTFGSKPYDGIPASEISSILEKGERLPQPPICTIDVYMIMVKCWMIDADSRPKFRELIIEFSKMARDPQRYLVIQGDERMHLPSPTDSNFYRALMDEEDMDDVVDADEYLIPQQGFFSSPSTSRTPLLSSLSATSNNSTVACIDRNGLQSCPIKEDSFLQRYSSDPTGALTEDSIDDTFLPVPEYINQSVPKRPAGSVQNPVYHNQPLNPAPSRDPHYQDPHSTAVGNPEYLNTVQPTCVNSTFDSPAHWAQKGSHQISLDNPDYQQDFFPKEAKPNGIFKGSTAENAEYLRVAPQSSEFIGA

[7] = biological target: Glycogen synthase kinase-3 beta (Homo sapiens, UniProt P49841); experiment: Inhibition of GSK3-beta
Chain of Glycogen synthase kinase-3 beta (P49841 whole entry): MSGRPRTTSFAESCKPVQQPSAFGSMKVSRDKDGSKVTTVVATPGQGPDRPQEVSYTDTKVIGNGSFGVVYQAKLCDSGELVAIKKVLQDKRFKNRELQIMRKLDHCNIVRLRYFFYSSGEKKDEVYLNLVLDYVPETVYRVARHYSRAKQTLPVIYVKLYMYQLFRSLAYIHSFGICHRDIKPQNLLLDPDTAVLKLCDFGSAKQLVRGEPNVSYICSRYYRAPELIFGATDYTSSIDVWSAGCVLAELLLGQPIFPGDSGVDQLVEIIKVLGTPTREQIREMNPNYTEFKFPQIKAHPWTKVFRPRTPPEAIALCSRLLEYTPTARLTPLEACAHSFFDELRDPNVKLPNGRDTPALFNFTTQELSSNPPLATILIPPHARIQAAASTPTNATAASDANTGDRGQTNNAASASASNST

[8] = system: BT-474; experiment: Cytotoxicity against human BT474 cells; format: functional, cell-based; how it was run: as §1
[9] = biological target: Protein kinase C alpha type (Homo sapiens, UniProt P17252); experiment: Inhibition of PKCalpha
[10] = biological target: Serine/threonine-protein kinase pim-1 (Homo sapiens, UniProt P11309); experiment: Inhibition of PIM1
Chain of Serine/threonine-protein kinase pim-1 (P11309 whole entry): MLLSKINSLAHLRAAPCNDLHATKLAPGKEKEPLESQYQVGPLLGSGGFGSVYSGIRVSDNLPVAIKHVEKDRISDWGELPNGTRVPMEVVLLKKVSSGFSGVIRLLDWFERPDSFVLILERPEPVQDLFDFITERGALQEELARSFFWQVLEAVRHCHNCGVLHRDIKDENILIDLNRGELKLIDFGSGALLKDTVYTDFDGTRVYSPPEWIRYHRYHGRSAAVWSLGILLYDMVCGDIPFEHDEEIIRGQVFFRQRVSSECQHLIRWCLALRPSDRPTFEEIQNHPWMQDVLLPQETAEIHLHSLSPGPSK

[11] = biological target: MAP kinase-activated protein kinase 2 (Homo sapiens, UniProt P49137); experiment: Inhibition of MAPKAPK2
Chain of MAP kinase-activated protein kinase 2 (P49137 whole entry): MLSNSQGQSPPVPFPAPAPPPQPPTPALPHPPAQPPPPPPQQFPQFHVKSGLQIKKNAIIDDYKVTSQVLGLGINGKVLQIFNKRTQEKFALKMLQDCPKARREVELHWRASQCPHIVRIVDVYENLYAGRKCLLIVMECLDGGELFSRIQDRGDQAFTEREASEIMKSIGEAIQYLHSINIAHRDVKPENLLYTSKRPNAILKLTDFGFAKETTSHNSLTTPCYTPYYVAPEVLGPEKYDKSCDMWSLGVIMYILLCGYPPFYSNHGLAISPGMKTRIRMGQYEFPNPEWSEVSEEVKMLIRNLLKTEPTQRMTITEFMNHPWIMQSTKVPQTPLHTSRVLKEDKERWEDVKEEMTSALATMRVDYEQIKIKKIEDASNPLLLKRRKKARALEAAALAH

[12] = biological target: RAC-gamma serine/threonine-protein kinase (Homo sapiens, UniProt Q9Y243); experiment: Inhibition of AKT3
Chain of RAC-gamma serine/threonine-protein kinase (Q9Y243 whole entry): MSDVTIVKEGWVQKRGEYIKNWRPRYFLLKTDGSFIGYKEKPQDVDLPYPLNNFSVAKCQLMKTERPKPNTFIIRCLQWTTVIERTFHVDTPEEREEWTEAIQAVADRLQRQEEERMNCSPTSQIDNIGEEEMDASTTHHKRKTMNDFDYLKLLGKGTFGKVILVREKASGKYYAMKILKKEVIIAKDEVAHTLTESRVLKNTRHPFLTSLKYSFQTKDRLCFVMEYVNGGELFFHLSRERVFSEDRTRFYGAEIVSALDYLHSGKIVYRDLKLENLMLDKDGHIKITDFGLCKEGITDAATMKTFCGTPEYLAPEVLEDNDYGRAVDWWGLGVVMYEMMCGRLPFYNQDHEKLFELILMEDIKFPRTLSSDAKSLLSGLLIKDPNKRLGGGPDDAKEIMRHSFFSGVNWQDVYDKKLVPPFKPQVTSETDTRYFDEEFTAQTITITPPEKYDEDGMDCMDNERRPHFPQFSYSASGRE

[13] = (§2) AUC (0 to t) in rat at 10 mg/kg, po after 24 hrs; format: ADME, organism-based, Plasma; set-up: time < 24 hr, dose 10 mg/kg, route oral; details: plasma
How it was run: (§3)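 iv/po crossover pharmacokinetic study in conscious male rats, n = 3. Dosing was 2 mg/kg iv and 10 mg/kg po.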

[14] = Half life in rat at 10 mg/kg, po after 24 hrs; format: ADME, organism-based; set-up: dose 10 mg/kg, route oral; details: in vivo; how it was run: as §3
[15] = Clearance in rat at 2 mg/kg, iv after 24 hrs; format: ADME, organism-based; set-up: dose 2 mg/kg, route intravenous; details: in vivo; how it was run: as §3
[16] = (§4) Oral bioavailability in rat at 10 mg/kg after 24 hrs; format: ADME, organism-based; details: in vivo; how it was run: as §3
[17] = Cmax in rat at 10 mg/kg, po after 24 hrs; format: ADME, organism-based; set-up: dose 10 mg/kg, route oral; details: in vivo; how it was run: as §3
[18] = Half life in rat at 2 mg/kg, iv after 24 hrs; format: ADME, organism-based; set-up: dose 2 mg/kg, route intravenous; details: in vivo; how it was run: as §3
[19] = Cmax in rat at 2 mg/kg, iv after 24 hrs; format: ADME, organism-based; set-up: dose 2 mg/kg, route intravenous; details: in vivo; how it was run: as §3
[20] = (§5) AUC (0 to t) in rat at 2 mg/kg, iv after 24 hrs; format: ADME, organism-based, Plasma; set-up: time < 24 hr, dose 2 mg/kg, route intravenous; details: plasma; how it was run: as §3
[21] = system: Rattus norvegicus; experiment: as §2; format: ADME, organism-based, Plasma; set-up: time < 24 hr, dose 10 mg/kg, route oral; details: in vivo, 24 h; how it was run: as §3
[22] = system: Rattus norvegicus; experiment: as §4; format: ADME, organism-based; details: in vivo, 24 h; how it was run: as §3
[23] = system: Rattus norvegicus; experiment: as §5; format: ADME, organism-based, Plasma; set-up: time < 24 hr, dose 2 mg/kg, route intravenous; details: in vivo, 24 h; how it was run: as §3

Chain of RAC-alpha serine/threonine-protein kinase (P31749 whole entry): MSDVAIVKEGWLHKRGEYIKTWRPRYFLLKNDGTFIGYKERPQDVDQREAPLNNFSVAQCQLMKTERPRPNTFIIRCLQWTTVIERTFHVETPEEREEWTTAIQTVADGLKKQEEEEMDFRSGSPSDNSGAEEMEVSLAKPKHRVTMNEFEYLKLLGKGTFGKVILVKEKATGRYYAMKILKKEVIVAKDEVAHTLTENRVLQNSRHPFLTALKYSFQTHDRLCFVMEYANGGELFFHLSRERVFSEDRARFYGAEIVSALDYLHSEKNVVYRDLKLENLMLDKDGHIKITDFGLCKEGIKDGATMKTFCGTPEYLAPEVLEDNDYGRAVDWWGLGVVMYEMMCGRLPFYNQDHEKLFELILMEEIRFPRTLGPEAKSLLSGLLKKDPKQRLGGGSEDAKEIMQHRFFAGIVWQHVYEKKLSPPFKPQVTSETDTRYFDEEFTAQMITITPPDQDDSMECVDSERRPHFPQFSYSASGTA

Structure (SMILES) | IC50 [1] [nM] | IC50 [2] [nM] | Ki [2] [nM] | IC50 [12] [nM] | IC50 [3] [nM] | IC50 [4] [nM] | IC50 [8] [nM] | further results
NC[C@H](Cc1cccc(F)c1)NC(=O)c1cc(Br)c(-c2ccnc3[nH]ccc23)s1 | 90 | 1 | 0.03 | – | 260 | 18 | 240 | Activity [5]: Dose-dependent effect; IC50 [6]: 10000 nM; IC50 [7]: 20000 nM; IC50 [9]: 40 nM; IC50 [10]: 794 nM; IC50 [11]: 2500 nM
NCCCC(NC(=O)c1cc(Br)c(-c2ccnc3[nH]ccc23)s1)c1ccccc1 (stereo unspecified) | 4800 | 20 | – | – | – | – | – | –
NCC(NCc1ccc(-c2ccnc3[nH]ccc23)s1)c1ccccc1 (stereo unspecified) | > 10000 | 100 | – | – | – | – | – | –
NC[C@H](Cc1ccc(C(F)(F)F)cc1)NC(=O)c1cc(Br)c(-c2ccnc3[nH]ccc23)s1 | 2000 | 2 | 2 | 3 | 1300 | 440 | 1200 | –
NCC(NC(=O)c1cc(-c2ccnc3[nH]ccc23)cs1)c1ccccc1 (stereo unspecified) | 1000 | 40 | – | – | – | – | – | –
NC[C@H](Cc1ccncc1)NC(=O)c1cc(Br)c(-c2ccnc3[nH]ccc23)s1 | 1900 | – | 2 | – | 3600 | 750 | 2300 | –
NCC(CNc1ccc(-c2ccnc3[nH]ccc23)s1)c1ccccc1 (stereo unspecified) | > 10000 | 250 | – | – | – | – | – | –
NCC(NC(=O)c1cc(-c2c[nH]c3ncccc23)cs1)c1ccccc1 (stereo unspecified) | 1100 | 25 | – | – | – | – | – | –
NC[C@H](Cc1ccccc1F)NC(=O)c1cc(Br)c(-c2ccnc3[nH]ccc23)s1 | 220 | 1 | – | 2 | 260 | 39 | 120 | –
NCC(NC(=O)c1cc(-c2ccccc2)c(-c2ccnc3[nH]ccc23)s1)c1ccccc1 (stereo unspecified) | 10000 | 50 | – | – | – | – | – | –
NC[C@H](Cc1ccc(F)cc1)NC(=O)c1cc(Br)c(-c2ccnc3[nH]ccc23)s1 | 180 | 1 | 0.06 | 2 | 490 | 66 | 500 | –
NC[C@H](Cc1cccc(C(F)(F)F)c1)NC(=O)c1cc(Br)c(-c2ccnc3[nH]ccc23)s1 | 170 | 1 | 0.1 | 1 | 530 | 78 | 60 | –
NC[C@@H](Cc1ccccc1)NC(=O)c1cc(Br)c(-c2ccnc3[nH]ccc23)s1 | 6000 | 32 | 20 | 40 | 1900 | 2700 | 4500 | –
NCC(NC(=O)c1cc(Br)c(-c2ccnc3[nH]ccc23)s1)c1ccccc1 (racemic) | 500 | 8 | 20 | 20 | 1200 | 750 | 4000 | AUC(0-t) at 24 h [13]: 3400 ng·h/mL; half-life [14]: 4.1 h; clearance [15]: 16.7 mL/min/kg; bioavailability [16]: 32%; Cmax [17]: 550 ng/mL; half-life [18]: 3.6 h; Cmax [19]: 1800 ng/mL; AUC(0-t) at 24 h [20]: 3250 ng·h/mL
CNCC(NC(=O)c1cc(Br)c(-c2ccnc3[nH]ccc23)s1)c1ccccc1 (stereo unspecified) | 780 | 3 | – | – | – | – | – | –
NCC(NC(=O)c1cc(-c2cn[nH]c2)c(-c2ccnc3[nH]ccc23)s1)c1ccccc1 (stereo unspecified) | 2500 | 63 | – | – | – | – | – | –
NCC(NC(=O)c1cc(C2CC2)c(-c2ccnc3[nH]ccc23)s1)c1ccccc1 (stereo unspecified) | 800 | 6 | – | – | – | – | – | –
NCC(C(=O)Nc1ccc(-c2ccnc3[nH]ccc23)s1)c1ccccc1 (stereo unspecified) | 560 | 3 | – | – | – | – | – | –
NC(CNC(=O)c1cc(Br)c(-c2ccnc3[nH]ccc23)s1)c1ccccc1 (stereo unspecified) | > 10000 | 40 | – | – | – | – | – | –
NC[C@H](Cc1ccccc1)NC(=O)c1cc(Br)c(-c2ccnc3[nH]ccc23)s1 | 100 | 1 | 0.06 | 2 | 90 | 21 | 230 | –
NC[C@H](Cc1ccccc1C(F)(F)F)NC(=O)c1cc(Br)c(-c2ccnc3[nH]ccc23)s1 | 50 | 3 | 0.05 | 2 | 730 | 24 | 60 | –

Continued, in another order:

IC50 [1] [nM] | IC50 [2] [nM] | Ki [2] [nM] | IC50 [12] [nM] | Structure (SMILES) | IC50 [3] [nM] | IC50 [4] [nM] | IC50 [8] [nM] | further results
120 | 8 | – | – | Cc1cc(C(=O)NC(CN)c2ccccc2)sc1-c1ccnc2[nH]ccc12 (stereo unspecified) | – | – | – | –
> 10000 | 158 | – | – | NCCNC(=O)c1cc(Br)c(-c2ccnc3[nH]ccc23)s1 | – | – | – | –
1100 | 4 | – | – | CCNCC(Cc1ccccc1)NC(=O)c1cc(Br)c(-c2ccnc3[nH]ccc23)s1 (stereo unspecified) | – | – | – | –
2100 | 10 | – | – | CC(C)NCC(Cc1ccccc1)NC(=O)c1cc(Br)c(-c2ccnc3[nH]ccc23)s1 (stereo unspecified) | – | – | – | –
260 | 2 | – | – | CNCC(Cc1ccccc1)NC(=O)c1cc(Br)c(-c2ccnc3[nH]ccc23)s1 (stereo unspecified) | – | – | – | –
1900 | 1 | 0.79 | 3 | NC[C@H](CC1CCCCC1)NC(=O)c1cc(Br)c(-c2ccnc3[nH]ccc23)s1 | – | 440 | 2600 | –
> 10000 | 20 | – | – | CN(C)CC(NC(=O)c1cc(Br)c(-c2ccnc3[nH]ccc23)s1)c1ccccc1 (stereo unspecified) | – | – | – | –
1500 | 8 | – | – | NCCC(NC(=O)c1cc(Br)c(-c2ccnc3[nH]ccc23)s1)c1ccccc1 (stereo unspecified) | – | – | – | –
190 | 6 | – | – | NCC(NC(=O)c1ccc(-c2ccnc3[nH]ccc23)s1)c1ccccc1 (stereo unspecified) | – | – | – | –
1000 | 3 | 5 | 2 | COc1ccc(C[C@@H](CN)NC(=O)c2cc(Br)c(-c3ccnc4[nH]ccc34)s2)cc1 | 890 | 720 | 1900 | –
6000 | 63 | – | – | NCC(NC(=O)c1cc(-c2cccnc2)c(-c2ccnc3[nH]ccc23)s1)c1ccccc1 (stereo unspecified) | – | – | – | –
4700 | 25 | – | – | NCC(C(=O)Nc1cc(Br)c(-c2ccnc3[nH]ccc23)s1)c1ccccc1 (stereo unspecified) | – | – | – | –
240 | 16 | – | – | NCC(NC(=O)c1ccc(-c2c[nH]c3ncccc23)s1)c1ccccc1 (stereo unspecified) | – | – | – | –
80 | 1 | 0.04 | 3 | NCC(Cc1ccccc1)NC(=O)c1cc(Br)c(-c2ccnc3[nH]ccc23)s1 (racemic) | 410 | 45 | 200 | AUC [21]: 664 ng·h/mL; clearance [15]: 49 mL/min/kg; F [22]: 38%; Cmax [17]: 248 ng/mL; half-life [18]: 3.8 h; Cmax [19]: 712 ng/mL; AUC [23]: 893 ng·h/mL
